Measurements reported in ChEMBL document CHEMBL1149458, “Synthesis and pharmacological evaluation of second-generation phosphatidic acid derivatives as lysophosphatidic acid receptor ligands” (Bioorg Med Chem Lett, 2006).
Activity calls are given as the source filed them. The calls are words filed in the database; no cut-off is given here.

What was measured:
[1] = target: Lysophosphatidic acid receptor 1 (Homo sapiens, UniProt Q92633); assay: Activity at LPA1 receptor transfected RH7777 cells; type: cell-based
Chain of Lysophosphatidic acid receptor 1 (Q92633 whole entry): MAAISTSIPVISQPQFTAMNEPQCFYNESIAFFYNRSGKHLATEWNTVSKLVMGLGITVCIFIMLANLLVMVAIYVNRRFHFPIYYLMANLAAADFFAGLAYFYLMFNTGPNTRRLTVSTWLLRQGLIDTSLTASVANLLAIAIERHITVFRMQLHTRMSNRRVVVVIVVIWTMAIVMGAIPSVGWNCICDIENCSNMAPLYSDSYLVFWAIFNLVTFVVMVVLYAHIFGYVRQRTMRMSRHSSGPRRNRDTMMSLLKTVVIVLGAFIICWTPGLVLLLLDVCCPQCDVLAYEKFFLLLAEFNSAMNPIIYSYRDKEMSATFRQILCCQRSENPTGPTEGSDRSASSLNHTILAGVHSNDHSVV
Method in brief: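 RH7777 cells, which lack endogenous LPA GPCR, were stably transfected with LPA1. Intracellular Ca2+ transients were recorded after applying increasing concentrations of compound to build dose–response relationships, with LPA 18:1 as the reference agonist.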

[2] = target: T1, Lysophosphatidic acid receptor 3 (Homo sapiens) (UniProt Q9UBY5); assay: Activity at LPA3 receptor transfected RH7777 cells; type: cell-based
T1 sequence (whole entry): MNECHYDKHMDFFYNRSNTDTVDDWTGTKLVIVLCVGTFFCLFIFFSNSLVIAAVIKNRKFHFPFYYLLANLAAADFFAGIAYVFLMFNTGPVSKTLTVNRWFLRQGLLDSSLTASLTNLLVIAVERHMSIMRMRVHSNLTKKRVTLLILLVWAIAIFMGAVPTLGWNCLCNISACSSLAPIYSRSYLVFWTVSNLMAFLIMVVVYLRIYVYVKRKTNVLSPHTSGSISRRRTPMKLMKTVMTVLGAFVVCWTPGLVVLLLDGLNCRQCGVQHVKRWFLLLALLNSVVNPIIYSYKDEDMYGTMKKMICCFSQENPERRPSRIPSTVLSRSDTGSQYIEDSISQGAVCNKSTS
Method in brief: (§1)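 RH7777 cells, which lack LPA GPCR, stably transfected with the single receptor (LPA2 or LPA3). Intracellular Ca2+ transients recorded after applying increasing compound concentrations, benchmarked against LPA 18:1, to assess agonist and antagonist activity.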

[3] = target: T2, Peroxisome proliferator-activated receptor gamma (Homo sapiens) (UniProt P37231); assay: Activation of PPARgamma in CV1 cells transfected with PPARgamma and luciferase reporter gene; type: functional, cell-based; conditions: CV-1
T2 sequence (whole entry): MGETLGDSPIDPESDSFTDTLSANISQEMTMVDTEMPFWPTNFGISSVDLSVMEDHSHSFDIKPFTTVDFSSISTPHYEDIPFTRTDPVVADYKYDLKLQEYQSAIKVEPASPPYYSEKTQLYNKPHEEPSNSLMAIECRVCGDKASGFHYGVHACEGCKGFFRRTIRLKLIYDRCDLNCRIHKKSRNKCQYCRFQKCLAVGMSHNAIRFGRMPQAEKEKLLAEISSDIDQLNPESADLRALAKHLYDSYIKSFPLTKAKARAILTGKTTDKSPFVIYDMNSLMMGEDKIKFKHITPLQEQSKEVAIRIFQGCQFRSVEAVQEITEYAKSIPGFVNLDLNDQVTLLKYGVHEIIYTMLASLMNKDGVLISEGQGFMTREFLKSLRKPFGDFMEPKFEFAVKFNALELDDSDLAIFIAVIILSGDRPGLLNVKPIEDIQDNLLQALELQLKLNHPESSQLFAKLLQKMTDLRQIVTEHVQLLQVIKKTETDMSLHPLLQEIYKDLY
Method in brief: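 CV1 cells transfected with PPARγ and a PPRE-Acox-Rluc reporter, treated 20 h with vehicle or 10 µM compound in DMSO. Luciferase and β-galactosidase activities measured in cell lysate (mean ± SEM, n = 4). Rosiglitazone used as reference agonist; significance versus vehicle control.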

[4] = test system: RH7777 (Rattus norvegicus); assay: Ability to evoke intracellular calciums transient in wild-type RH7777 cells
[5] = target: Lysophosphatidic acid receptor 2 (Homo sapiens) (UniProt Q9HBW0); assay: Activity at LPA2 receptor transfected RH7777 cells; type: cell-based; method in brief: as §1
Chain of Lysophosphatidic acid receptor 2 (Homo sapiens) (Q9HBW0 whole entry): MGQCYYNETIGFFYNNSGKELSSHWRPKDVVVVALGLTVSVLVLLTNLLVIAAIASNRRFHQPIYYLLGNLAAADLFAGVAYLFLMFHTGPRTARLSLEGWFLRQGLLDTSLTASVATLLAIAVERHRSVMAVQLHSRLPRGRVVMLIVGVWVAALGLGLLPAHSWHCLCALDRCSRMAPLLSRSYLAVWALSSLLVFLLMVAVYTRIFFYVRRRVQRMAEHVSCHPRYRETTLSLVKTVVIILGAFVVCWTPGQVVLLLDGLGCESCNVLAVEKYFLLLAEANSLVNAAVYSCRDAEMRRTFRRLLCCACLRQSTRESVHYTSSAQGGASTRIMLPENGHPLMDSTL

Autotaxin = Autotaxin (Homo sapiens, UniProt Q13822); assay: Inhibition of recombinant ATX from transfected HEK293 cells; type: cell-based; conditions: for inhibition: concentration not given here
Method in brief: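 Recombinant ATX in conditioned medium from transiently transfected HEK293 cells, assayed by hydrolysis of the substrate bis(para-nitrophenyl) phosphate.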

Compound: CCCCCCCCOC[C@H](COP(=O)(O)O)OCCCCCCCC
- Emax [1]: 57%
- Emax [2]: 109%
- Activity [3]: Active
- Activity [4]: inactive

Compound: CCCCCCCCNC(=O)[C@@H](COP(=O)(O)O)NC(=O)CCCCCCC
- Activity [3]: inactive

Compound: CCCCCCCCOC[C@H](COP(O)(O)=S)OCCCCCCCC
- Emax [1]: 30%
- Emax [5]: 27%
- Emax [2]: 109%
- Activity [3]: Active
- Activity [4]: inactive

Compound: CCCCCCCC(=O)OC[C@H](COP(O)(O)=S)OC(=O)CCCCCCC
- Emax [5]: 58%
- IC50 (Autotaxin): 597 nM
- inhibition (Autotaxin): 72.5%
- Activity [3]: inactive

Compound: CCCCCCCC(=O)OC[C@H](COP(=O)(O)O)OC(=O)CCCCCCC
- IC50 [1]: 692 nM
- Ki [1]: 407 nM
- IC50 (Autotaxin): 1640 nM
- inhibition (Autotaxin): 49.9%

Compound: CCCCCCCC(=O)OC[C@@H](COP(O)(O)=S)OC(=O)CCCCCCC
- Emax [5]: 17%
- Emax [2]: 30%
- IC50 (Autotaxin): 727 nM
- inhibition (Autotaxin): 52.3%
- Activity [3]: inactive

Compound: CCCCCCCCOC[C@@H](COP(=O)(O)O)OCCCCCCCC
- Activity [3]: Active
- Activity [4]: inactive

Compound: CCCCCCCC(=O)OC[C@@H](COP(=O)(O)O)OC(=O)CCCCCCC
- Activity [3]: inactive

Compound: CCCCCCCCNC(=O)[C@H](COP(O)(O)=S)NC(=O)CCCCCCC
- Activity [3]: inactive

Compound: CCCCCCCCNC(=O)[C@@H](COP(O)(O)=S)NC(=O)CCCCCCC
- Activity [3]: inactive

Compound: CCCCCCCCOC[C@@H](COP(O)(O)=S)OCCCCCCCC
- Activity [3]: Active
- Activity [4]: inactive
